Data on 9 molecules can be found in ChEMBL document CHEMBL1134488, “Potent reversible inhibitors of the protein tyrosine phosphatase CD45” (J Med Chem, 2001).

For assay [1], the system named is T-cell. In words: In vitro inhibition of human T-cell proliferation. Format: functional, cell-based.
Assay [2] has as its target T1, Tyrosine-protein phosphatase non-receptor type 13 (Homo sapiens, UniProt Q12923). As to the kind of experiment: Inhibitory concentration against FAP-1 using lck-10 mer as substrate.
The target in assay [3] is T2, Receptor-type tyrosine-protein phosphatase C (Homo sapiens, UniProt P08575).
T2 sequence (P08575 whole entry): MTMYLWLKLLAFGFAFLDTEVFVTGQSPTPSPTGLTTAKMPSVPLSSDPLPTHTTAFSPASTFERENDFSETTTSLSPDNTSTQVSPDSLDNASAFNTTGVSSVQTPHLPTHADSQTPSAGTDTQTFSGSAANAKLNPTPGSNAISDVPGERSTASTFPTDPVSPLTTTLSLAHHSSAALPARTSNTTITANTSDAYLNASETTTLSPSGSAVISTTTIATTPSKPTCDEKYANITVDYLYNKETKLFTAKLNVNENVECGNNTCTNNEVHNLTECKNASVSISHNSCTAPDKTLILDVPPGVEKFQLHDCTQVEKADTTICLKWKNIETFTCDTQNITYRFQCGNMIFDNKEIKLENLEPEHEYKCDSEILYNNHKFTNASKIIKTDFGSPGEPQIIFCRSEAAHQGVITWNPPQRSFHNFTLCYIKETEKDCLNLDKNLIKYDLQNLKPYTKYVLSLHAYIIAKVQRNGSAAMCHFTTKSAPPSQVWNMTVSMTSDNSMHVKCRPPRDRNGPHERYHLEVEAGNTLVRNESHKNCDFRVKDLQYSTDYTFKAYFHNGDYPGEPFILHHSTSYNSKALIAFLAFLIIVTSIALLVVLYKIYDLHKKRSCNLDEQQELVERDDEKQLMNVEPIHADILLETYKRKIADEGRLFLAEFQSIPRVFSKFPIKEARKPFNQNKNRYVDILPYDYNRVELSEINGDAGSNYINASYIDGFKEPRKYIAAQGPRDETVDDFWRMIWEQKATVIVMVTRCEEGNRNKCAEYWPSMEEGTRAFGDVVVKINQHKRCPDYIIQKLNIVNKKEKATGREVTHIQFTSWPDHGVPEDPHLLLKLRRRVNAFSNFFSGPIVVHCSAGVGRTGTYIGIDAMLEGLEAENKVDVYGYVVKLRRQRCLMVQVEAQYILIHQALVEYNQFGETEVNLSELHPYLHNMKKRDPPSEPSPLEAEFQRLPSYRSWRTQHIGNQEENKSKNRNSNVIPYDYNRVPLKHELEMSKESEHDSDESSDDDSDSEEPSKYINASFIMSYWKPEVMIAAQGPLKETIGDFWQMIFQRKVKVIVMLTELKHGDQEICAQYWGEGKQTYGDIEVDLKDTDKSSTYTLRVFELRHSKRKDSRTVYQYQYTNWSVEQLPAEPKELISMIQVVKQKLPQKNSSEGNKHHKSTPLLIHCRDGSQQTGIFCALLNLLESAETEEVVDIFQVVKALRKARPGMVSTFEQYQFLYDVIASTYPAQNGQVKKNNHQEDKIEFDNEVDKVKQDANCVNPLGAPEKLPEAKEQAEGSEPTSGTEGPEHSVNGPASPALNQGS
As to the kind of experiment: Inhibitory concentration against CD45 protein-tyrosine phosphatase using lck-10mer as substrate.

For assay [4], the target named is T1, Tyrosine-protein phosphatase non-receptor type 13. In words: Inhibitory concentration against FAP-1 pNPP.
The subject of assay [5] is T-cell. In words: Cytotoxicity measured against human T-cells. It is filed as functional.
Another assay deals with Procathepsin L (Homo sapiens, UniProt P07711). As to the kind of experiment: Inhibitory concentration against Cathepsin L. In outline:
(§1)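 Cysteine protease assays. Peptide substrates were CBZ-L-lysine p-nitrophenyl ester, Z-Phe-Arg-NH-Mec and Z-Val-Val-Arg-NH-Mec. Values are means of experiments run in triplicate, given in µM.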

A further assay addresses Cathepsin B (Homo sapiens, UniProt P07858). In words: Inhibitory concentration against Cathepsin B. The gist of the method: as §1
Another assay addresses Cathepsin S (Homo sapiens, UniProt P25774). In words: Inhibitory concentration against Cathepsin S. In outline:
as §1

In assay [6] the target is T1, Tyrosine-protein phosphatase non-receptor type 13. As to the kind of experiment: Inhibitory concentration against FAP-1 using lck-10mer as substrate.
Assay [7] has the same target. As to the kind of experiment: Inhibitory concentration against FAP-1 using pNPP as substrate.
For assay [8], the target named is T3, Tyrosine-protein phosphatase non-receptor type 1 (Homo sapiens, UniProt P18031).
T3 sequence (P18031 whole entry): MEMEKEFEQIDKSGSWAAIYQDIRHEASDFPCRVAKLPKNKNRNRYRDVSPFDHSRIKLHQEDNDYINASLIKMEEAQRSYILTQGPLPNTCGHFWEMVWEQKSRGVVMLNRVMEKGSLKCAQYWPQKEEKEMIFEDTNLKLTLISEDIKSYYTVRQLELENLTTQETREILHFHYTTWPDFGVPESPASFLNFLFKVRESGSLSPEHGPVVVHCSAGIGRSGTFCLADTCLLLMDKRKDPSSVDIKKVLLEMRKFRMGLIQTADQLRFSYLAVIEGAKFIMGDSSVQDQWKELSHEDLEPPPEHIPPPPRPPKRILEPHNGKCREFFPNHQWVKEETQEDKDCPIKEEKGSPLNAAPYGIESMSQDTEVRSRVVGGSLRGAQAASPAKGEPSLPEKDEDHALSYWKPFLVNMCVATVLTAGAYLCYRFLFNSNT
As to the kind of experiment: Inhibitory concentration against PTP1B lusing lck-10mer as substrate.

Assay [9] has as its target T2, Receptor-type tyrosine-protein phosphatase C. As to the kind of experiment: Inhibitory concentration against CD45 protein-tyrosine phosphatase pNPP.
Assay [10] addresses T3, Tyrosine-protein phosphatase non-receptor type 1. As to the kind of experiment: Inhibitory concentration against PTP1B using lck as substrate.
Assay [11] addresses T2, Receptor-type tyrosine-protein phosphatase C. As to the kind of experiment: Inhibitory concentration against CD45 protein-tyrosine phosphatase using lck-10 mer as substrate.
The target is the same in assay [12]. As to the kind of experiment: In vitro inhibitory activity against the cytosolic portion of CD45 protein-tyrosine phosphatase using pNPP as the substrate.

A value given as a limit tells only on which side of the number the result lay.

T1 sequence (Q12923 whole entry): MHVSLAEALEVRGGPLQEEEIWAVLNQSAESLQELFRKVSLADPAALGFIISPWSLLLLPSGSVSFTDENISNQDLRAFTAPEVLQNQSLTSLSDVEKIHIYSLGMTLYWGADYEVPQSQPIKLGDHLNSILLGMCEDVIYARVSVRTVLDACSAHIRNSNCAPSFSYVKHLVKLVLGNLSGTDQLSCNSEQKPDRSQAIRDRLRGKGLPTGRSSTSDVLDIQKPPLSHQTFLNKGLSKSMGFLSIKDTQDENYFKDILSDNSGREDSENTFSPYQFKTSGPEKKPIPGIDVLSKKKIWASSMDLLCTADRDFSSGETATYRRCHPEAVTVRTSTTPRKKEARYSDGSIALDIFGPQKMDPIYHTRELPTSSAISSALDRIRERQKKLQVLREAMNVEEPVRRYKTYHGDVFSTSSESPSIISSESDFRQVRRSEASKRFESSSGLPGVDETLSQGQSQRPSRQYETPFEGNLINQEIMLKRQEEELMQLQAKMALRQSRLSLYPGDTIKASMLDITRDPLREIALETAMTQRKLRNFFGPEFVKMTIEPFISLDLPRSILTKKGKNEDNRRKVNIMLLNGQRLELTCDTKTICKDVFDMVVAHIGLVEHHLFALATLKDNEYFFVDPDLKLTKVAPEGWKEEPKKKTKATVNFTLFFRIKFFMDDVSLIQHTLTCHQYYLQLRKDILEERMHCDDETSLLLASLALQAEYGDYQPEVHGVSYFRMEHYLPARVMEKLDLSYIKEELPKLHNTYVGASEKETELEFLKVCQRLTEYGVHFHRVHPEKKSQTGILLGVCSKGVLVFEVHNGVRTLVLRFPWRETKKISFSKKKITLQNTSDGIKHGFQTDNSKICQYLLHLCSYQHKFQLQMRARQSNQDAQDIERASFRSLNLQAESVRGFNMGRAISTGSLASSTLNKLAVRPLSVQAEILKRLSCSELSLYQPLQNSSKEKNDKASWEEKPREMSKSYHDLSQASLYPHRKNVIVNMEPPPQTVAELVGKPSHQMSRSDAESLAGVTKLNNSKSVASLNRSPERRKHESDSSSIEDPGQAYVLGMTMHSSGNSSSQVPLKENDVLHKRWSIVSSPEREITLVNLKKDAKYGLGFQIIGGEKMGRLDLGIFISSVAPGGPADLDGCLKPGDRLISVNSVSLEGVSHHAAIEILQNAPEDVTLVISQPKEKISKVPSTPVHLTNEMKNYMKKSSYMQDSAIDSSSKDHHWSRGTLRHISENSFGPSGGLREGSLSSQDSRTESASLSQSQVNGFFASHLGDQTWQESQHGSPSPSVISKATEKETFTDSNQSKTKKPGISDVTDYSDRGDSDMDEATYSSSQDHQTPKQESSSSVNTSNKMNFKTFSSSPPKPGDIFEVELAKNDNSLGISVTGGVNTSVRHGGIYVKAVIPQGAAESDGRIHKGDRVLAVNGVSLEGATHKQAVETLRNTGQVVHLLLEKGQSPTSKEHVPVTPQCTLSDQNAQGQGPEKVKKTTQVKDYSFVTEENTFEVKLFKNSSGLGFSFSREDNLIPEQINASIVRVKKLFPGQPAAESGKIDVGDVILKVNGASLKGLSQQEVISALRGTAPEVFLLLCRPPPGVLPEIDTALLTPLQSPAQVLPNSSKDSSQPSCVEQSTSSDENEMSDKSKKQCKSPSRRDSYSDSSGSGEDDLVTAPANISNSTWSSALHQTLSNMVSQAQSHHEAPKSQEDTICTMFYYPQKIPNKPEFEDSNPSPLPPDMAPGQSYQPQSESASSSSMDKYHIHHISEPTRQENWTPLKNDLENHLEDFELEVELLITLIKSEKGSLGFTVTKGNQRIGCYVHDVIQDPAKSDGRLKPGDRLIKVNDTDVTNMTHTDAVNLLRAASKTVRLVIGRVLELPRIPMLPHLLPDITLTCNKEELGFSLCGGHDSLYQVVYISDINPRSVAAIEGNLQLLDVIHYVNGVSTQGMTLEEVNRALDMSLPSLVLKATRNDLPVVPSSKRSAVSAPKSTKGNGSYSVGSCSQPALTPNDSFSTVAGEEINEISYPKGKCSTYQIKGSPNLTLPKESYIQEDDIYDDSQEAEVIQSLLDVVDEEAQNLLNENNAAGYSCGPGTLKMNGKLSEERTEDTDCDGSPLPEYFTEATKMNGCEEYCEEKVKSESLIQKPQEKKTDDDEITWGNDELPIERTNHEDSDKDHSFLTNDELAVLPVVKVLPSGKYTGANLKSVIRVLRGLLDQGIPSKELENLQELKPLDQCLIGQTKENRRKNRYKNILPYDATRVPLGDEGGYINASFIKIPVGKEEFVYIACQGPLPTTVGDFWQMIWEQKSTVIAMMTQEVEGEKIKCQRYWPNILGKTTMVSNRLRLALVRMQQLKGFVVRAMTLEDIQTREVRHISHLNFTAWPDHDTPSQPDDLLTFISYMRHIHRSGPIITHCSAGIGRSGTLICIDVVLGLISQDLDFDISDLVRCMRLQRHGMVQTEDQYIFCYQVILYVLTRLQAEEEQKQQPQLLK
Sequence of Procathepsin L (P07711 whole entry): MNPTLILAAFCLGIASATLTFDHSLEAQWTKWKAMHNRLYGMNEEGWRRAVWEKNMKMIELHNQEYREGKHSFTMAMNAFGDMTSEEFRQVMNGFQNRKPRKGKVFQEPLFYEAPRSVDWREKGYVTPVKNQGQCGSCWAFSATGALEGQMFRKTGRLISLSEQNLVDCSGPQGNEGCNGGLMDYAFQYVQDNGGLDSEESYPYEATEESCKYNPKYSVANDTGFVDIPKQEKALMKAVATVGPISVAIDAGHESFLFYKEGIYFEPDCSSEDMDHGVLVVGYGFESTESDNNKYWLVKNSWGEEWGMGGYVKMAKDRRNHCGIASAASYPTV
Sequence of Cathepsin S (P25774 whole entry): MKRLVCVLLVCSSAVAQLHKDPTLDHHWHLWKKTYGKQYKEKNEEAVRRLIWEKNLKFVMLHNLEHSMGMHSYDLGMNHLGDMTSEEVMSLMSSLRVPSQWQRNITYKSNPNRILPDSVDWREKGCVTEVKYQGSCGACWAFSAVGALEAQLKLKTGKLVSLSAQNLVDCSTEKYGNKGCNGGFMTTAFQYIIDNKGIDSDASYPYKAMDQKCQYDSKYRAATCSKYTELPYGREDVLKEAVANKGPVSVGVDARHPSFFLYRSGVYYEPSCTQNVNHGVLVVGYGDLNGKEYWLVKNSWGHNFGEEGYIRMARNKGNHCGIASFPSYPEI

Consider `O=C(O)CNC(=O)c1ccc2c(c1)C(=O)C(=O)c1ccccc1-2`, for which the IC50 in the assay on T-cell [1] is 4.4 µM; in [2] it was > 30 µM; in assay [3] it was 1.9 µM; in [4], 15 µM; against Procathepsin L it was 0.9 µM; on Cathepsin B it was > 10 µM. Besides, the IC50 against Cathepsin S was > 10 µM. For the same molecule, in the assay with T-cell [5], the half-maximal cytotoxic concentration (CC50) is > 30 µM.
Regarding `Nc1ccc2c(c1)C(=O)C(=O)c1ccccc1-2`, the IC50 in [6] was > 30 µM; in [7] it was 4.7 µM; at Procathepsin L it was 0.6 µM; on Cathepsin B, > 10 µM; in assay [8], > 30 µM; at Cathepsin S, 6 µM. Besides, it took 5 µM to reach half-maximal cytotoxicity in the assay on T-cell [5] (CC50).
Turning to `COC(=O)CCCCCCC(=O)Nc1ccc2c(c1)C(=O)C(=O)c1ccccc1-2`, the half-inhibitory concentration (IC50) in assay [2] was > 30 µM; in assay [4] it was 9.9 µM; against Procathepsin L, > 10 µM; on Cathepsin B, > 10 µM; against Cathepsin S it was > 10 µM. The molecule also showed a CC50 in the assay with T-cell [5] of 14 µM.
Consider `O=C1C(=O)c2cccnc2-c2ccccc21`, for which the IC50 in the assay with T-cell [1] was 0.2 µM; in assay [2] it was > 30 µM; in assay [4], 14 µM; in assay [9], 1.4 µM; at Procathepsin L it was 0.6 µM; against Cathepsin B it was > 10 µM. Besides, the IC50 in assay [10] was > 30 µM; in assay [11], 3.1 µM; at Cathepsin S it was 0.4 µM. In the assay with T-cell [5], the CC50 is 2.4 µM.
As to `O=C(Nc1ccc2c(c1)C(=O)C(=O)c1ccccc1-2)c1ccccc1F`, the concentration for half-maximal inhibition (IC50) in the assay with T-cell [1] is 3.1 µM; in assay [2] it was 20 µM; in [4] it was 0.6 µM; in assay [9], 0.6 µM; at Procathepsin L, 0.4 µM; against Cathepsin B, > 10 µM. Besides, the IC50 in [10] came to 18 µM; in assay [11] it was 11 µM; on Cathepsin S, 9 µM. This molecule registered a 50% cytotoxic concentration (CC50) with T-cell [5] of 20 µM.
With `CC(C)(C)C(=O)Nc1ccc2c(c1)C(=O)C(=O)c1ccccc1-2`, the 50% inhibitory concentration (IC50) in assay [2] is > 30 µM; in assay [4] it was 7 µM; at Procathepsin L, 0.5 µM; against Cathepsin B it was > 10 µM; in assay [10] it was > 30 µM; in assay [11], 3.8 µM. On Cathepsin S, this molecule showed a concentration for half-maximal inhibition (IC50) of 0.4 µM. In addition, the CC50 with T-cell [5] is 3.5 µM.
Regarding `O=C(Nc1ccc2c(c1)-c1ccccc1C(=O)C2=O)c1ccccc1F`, the concentration for half-maximal inhibition (IC50) in the assay on T-cell [1] is 2.9 µM; in assay [10], > 30 µM; in assay [12], 1.2 µM; in assay [11], 5.8 µM. In the assay with T-cell [5], the CC50 worked out at 15 µM.
As for `COC(=O)CCC(=O)Nc1cccc2c1C(=O)C(=O)c1ccccc1-2`, the IC50 was 0.5 µM in the assay on T-cell [1], > 30 µM in assay [2], 4.4 µM in assay [4] and > 10 µM at Cathepsin B. Also, the CC50 in the assay on T-cell [5] came out at 9 µM.
Turning to `COC(=O)CCC(=O)Nc1ccc2c(c1)C(=O)C(=O)c1cc(NC(=O)CCC(=O)OC)ccc1-2`, the IC50 in assay [2] was > 30 µM; in [4], 12 µM; at Procathepsin L it was 5.4 µM; against Cathepsin B it was > 10 µM; in assay [11], 2.9 µM; at Cathepsin S it was > 10 µM. The molecule further showed a cytotoxic concentration (CC50) with T-cell [5] of 7 µM.

A word on the IC50: it is the concentration that gives 50% inhibition. Low readings indicate higher potency, high ones lower potency. Usually CC50 stands for the concentration that lowers cell viability or growth by half. High values mean lower toxicity to the cells, low ones greater toxicity to the cells.
